Measured values: paper PMC7047882 (Archives of biochemistry and biophysics, 2019)
Where two headings read alike, the source gives them in different places.

Columns and labels:
bovine brain tubulin [1] = target: T1, bovine brain tubulin (Bos taurus, UniProt P81947+Q6B856); assay: Turbidity development; assay type: biochemical
Procedure, shortened: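 Electrophoretically homogeneous bovine brain tubulin, without the gel-filtration step used for the binding studies. Reactions were run in glass vessels in 0.1 M Mes, brought to pH 6.5 or 6.9 with NaOH, with MgCl2 (for example 2 mM, 22 °C). Test compounds were added from dimethyl sulfoxide stocks, with the same dimethyl sulfoxide concentration in controls. The read-out was turbidity development.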

tubulin [2] = details: cited from earlier work
tubulin [3] = details: cited from earlier work; remark: listed apart in the source
tubulin [4] = details: cited from earlier work; remark: listed apart in the source
bovine brain tubulin [5] = target: T1, bovine brain tubulin; assay: biochemical; assay type: binding; details: for inhibition at 30 µM: pH 6.9, read-out: Effect on DZA binding (% inhibition ± SE)
bovine brain tubulin [6] = target: T1, bovine brain tubulin; assay: Recovery of compound-induced aberrant tubulin polymer by centrifugation; assay type: biochemical; details: for tubulin recovery by centrifugation (in words): pH 6.9, 2 mM MgCl2, 22 °C
Procedure, shortened: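 Electrophoretically homogeneous bovine brain tubulin, without gel filtration, was used. Reaction mixtures contained 0.1 M Mes (pH 6.9 or 6.5, adjusted with NaOH) with 2 mM MgCl₂ at 22 °C. The test compound was added from dimethyl sulfoxide stocks, and controls received equal dimethyl sulfoxide. Reactions were run in glass vessels, and aberrant polymer was harvested by centrifugation and read as tubulin in pellets.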

cultured cancer cells = details: cited from earlier work

T1 sequence (Q6B856 whole entry): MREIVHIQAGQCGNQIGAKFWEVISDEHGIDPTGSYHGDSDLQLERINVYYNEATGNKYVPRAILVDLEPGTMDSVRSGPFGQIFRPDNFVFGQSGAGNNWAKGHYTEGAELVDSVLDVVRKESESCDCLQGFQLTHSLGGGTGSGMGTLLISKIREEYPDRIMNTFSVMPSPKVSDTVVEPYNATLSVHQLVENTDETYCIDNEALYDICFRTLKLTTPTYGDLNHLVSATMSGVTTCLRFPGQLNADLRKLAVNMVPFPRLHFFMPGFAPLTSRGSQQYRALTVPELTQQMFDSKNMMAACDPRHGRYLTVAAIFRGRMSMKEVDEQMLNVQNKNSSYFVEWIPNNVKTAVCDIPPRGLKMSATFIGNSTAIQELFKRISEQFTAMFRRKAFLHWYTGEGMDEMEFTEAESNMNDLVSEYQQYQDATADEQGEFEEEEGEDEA
T1 sequence (P81947 whole entry): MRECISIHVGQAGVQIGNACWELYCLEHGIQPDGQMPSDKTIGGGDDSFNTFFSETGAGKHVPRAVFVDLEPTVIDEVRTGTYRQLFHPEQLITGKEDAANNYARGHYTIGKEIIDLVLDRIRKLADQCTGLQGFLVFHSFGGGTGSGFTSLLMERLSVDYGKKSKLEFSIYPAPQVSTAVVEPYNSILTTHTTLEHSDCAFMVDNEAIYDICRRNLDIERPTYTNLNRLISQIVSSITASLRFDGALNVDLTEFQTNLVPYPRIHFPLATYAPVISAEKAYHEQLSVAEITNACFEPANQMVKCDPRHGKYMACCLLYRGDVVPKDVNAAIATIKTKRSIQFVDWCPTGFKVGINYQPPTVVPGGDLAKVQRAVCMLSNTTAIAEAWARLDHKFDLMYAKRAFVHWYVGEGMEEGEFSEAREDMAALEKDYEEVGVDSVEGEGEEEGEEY

For `CC(C)[C@H](O)C(=O)N[C@H]1Cc2ccc3c(c2)[C@]24C5=C(N=C(O5)[C@H](C(C)C)NC1=O)c1nc(Cl)c(o1)-c1c(Cl)[nH]c5cccc(c15)-c1cccc2c1N[C@@H]4O3` [DZA, diazonamide A], the “turbidity development (in words)” value (bovine brain tubulin [1]; 0.1 M Mes (pH 6.5), 2 mM MgCl2, 22 °C) is listed as “differed little from that with D10”, the “inhibition of binding of [^3H]D10 to tubulin (in words)” value (tubulin [2]) is listed as “no inhibition” and the “inhibition of binding of [^3H]vinblastine to tubulin (in words)” value (tubulin [3]) is listed as “no inhibition”. For the same compound, the “inhibition of tubulin assembly (in words)” value (tubulin [4]) was “potent inhibitor”, the “inhibition of [^3H]DZA binding to tubulin (in words)” value (bovine brain tubulin [5]) was “no inhibition of binding” and the “tubulin recovery by centrifugation (in words)” value (“tubulin recovery” below) (bovine brain tubulin [6]; 10 and 20 μM compound) was “large amounts”. For the same compound, the “tubulin recovered in pellets (in words)” value (bovine brain tubulin [6]; pH 6.5, 2 mM MgCl2, 22 °C) was “almost all the tubulin”.

With `COc1ccc(/C=C\c2cc(OC)c(OC)c(OC)c2)cc1O` [Combretastatin A-4, combretastatin A-4] the inhibition at 30 µM (bovine brain tubulin [5]) was 17 ± 3%.

In the case of `CC[C@H](C)[C@@H]([C@@H](CC(=O)N1CCC[C@H]1[C@H](OC)[C@@H](C)C(=O)N[C@@H](Cc1ccccc1)c1nccs1)OC)N(C)C(=O)[C@@H](NC(=O)[C@H](C(C)C)N(C)C)C(C)C` [D10, dolastatin 10], the “turbidity development (in words)” value (bovine brain tubulin [1]; all conditions examined) is reported as “Extensive turbidity development”, the “inhibition of [^3H]DZA binding to tubulin (in words)” value (bovine brain tubulin [5]; without a tubulin preincubation) is reported as “inhibition was negligible” and the “tubulin recovery” value (bovine brain tubulin [6]; 10 and 20 μM compound) is reported as “even larger amounts”.

For `CC[C@]1(O)C[C@@H]2CN(CCc3c([nH]c4ccccc34)[C@@](C(=O)OC)(c3cc4c(cc3OC)N(C)[C@H]3[C@@](O)(C(=O)OC)[C@H](OC(C)=O)[C@]5(CC)C=CCN6CC[C@]43[C@@H]65)C2)C1` [Vinblastine, vinblastine], the “inhibition of [^3H]DZA binding to tubulin (in words)” value (bovine brain tubulin [5]) was “absolutely no inhibitory effect”, the “Effect on DZA binding (% enhancement ± SE; indicated by E before the value)” value (bovine brain tubulin [5]; pH 6.9) was “E 11 ± 5%” and the “tubulin recovery” value (bovine brain tubulin [6]; 20 μM compound) was “even larger amounts”.

For `COc1ccc(C[C@H]2NC(=O)/C=C/C[C@@H]([C@H](C)[C@H]3O[C@@H]3c3ccccc3)OC(=O)[C@H](CC(C)C)OC(=O)[C@H](C)CNC2=O)cc1Cl` [Cryptophycin 1, cryptophycin 1], the “IC50 values for cultured cancer cells (in words)” value (cultured cancer cells) is listed as “picomolar”, the “turbidity development (in words)” value (bovine brain tubulin [1]; most conditions examined) is listed as “little turbidity development” and the “maximal inhibition of [^3H]DZA binding” value (bovine brain tubulin [5]; preincubated tubulin, near maximal with 3 μM compound) is listed as 50-60%.

With `CN[C@H](C(=O)N[C@H](C(=O)N(C)[C@H](/C=C(\C)C(=O)O)C(C)C)C(C)(C)C)C(C)(C)c1cn(C)c2ccccc12` [Hemiasterlin, hemiasterlin] the inhibition at 30 µM (bovine brain tubulin [5]) was 43 ± 3% and the “tubulin recovery” value (bovine brain tubulin [6]; 20 μM compound) was “a moderate amount”.

`COc1cc2cc(c1Cl)N(C)C(=O)C[C@H](OC(=O)[C@H](C)N(C)C(C)=O)[C@]1(C)O[C@H]1[C@H](C)[C@@H]1C[C@@](O)(NC(=O)O1)[C@H](OC)/C=C/C=C(\C)C2` [Maytansine, maytansine] gave an inhibition at 30 µM (bovine brain tubulin [5]) of 9.2 ± 6%.
